Assay results taken from ChEMBL document CHEMBL1123779, “Modifications of primaquine as antimalarials. 4. 5-Alkoxy derivatives of primaquine” (J Med Chem, 1987).

What was measured:
Mus musculus [1] = assay: Suppressive blood schizonticidal antimalarial activity evaluated in the trophozoite-induced Plasmodium berghei infection in mice (Mus musculus) at a dose 320 mg/kg given as no. of toxic deaths; assay type: functional
Summary of the method: (§1)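 Rane Laboratory mouse test with blood-induced P. berghei infection, five mice per group. Toxic deaths are deaths occurring before the 6th day postinfection.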

Mus musculus [2] = assay: (§2) Suppressive blood schizonticidal antimalarial activity evaluated in the trophozoite-induced Plasmodium berghei infection in mice (Mus musculus) at a dose 40 mg/kg; assay type: functional; set-up: unit not given beside the values
Summary of the method: (§3)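 Run at the Rane Laboratory in mice infected with blood-induced P. berghei, five animals per group. Activity is the increase in mean survival time over untreated infected controls. A compound counts as active when treated-group MST is more than twice the control MST. Cures are mice surviving at 60 days postinfection.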

Plasmodium berghei [3] = assay: Blood schizonticidal antimalarial activity in the trophozoite-induced Plasmodium berghei infection in mice (Mus musculus) at 20 mg/kg; assay type: functional; set-up: unit not given beside the values; summary of the method: as §3
Plasmodium cynomolgi [4] = assay: Cures in Plasmodium cynomolgi infected Rhesus monkeys (Macaca mulatta) on 0.1 mg/kg/day after 7 days (x7); cured 0 of 2; assay type: functional
Plasmodium cynomolgi [5] = assay: Radical curative antimalarial activity against Plasmodium cynomolgi in Rhesus monkeys (Macaca mulatta) at 1 mg/kg/day over 7 days; cured 1 of 2; assay type: functional
Mus musculus [6] = assay: Suppressive blood schizonticidal antimalarial activity evaluated in the trophozoite-induced Plasmodium berghei infection in mice (Mus musculus) at a dose 80 mg/kg given as no. of toxic deaths; assay type: functional; summary of the method: as §1
Mus musculus [7] = assay: Suppressive blood schizonticidal antimalarial activity evaluated in the trophozoite-induced Plasmodium berghei infection in mice (Mus musculus) at a dose 160 mg/kg given as no. of toxic deaths; assay type: functional; summary of the method: as §1
Plasmodium berghei [8] = assay: Suppressive blood schizonticidal antimalarial activity evaluated in the trophozoite-induced Plasmodium berghei infection in mice (Mus musculus) at a dose 640 mg/kg given as number of toxic deaths; assay type: toxicity, organism-based; set-up: dose 640 mg/kg; conditions: in vivo; summary of the method: as §1
Plasmodium cynomolgi [9] = assay: Cures in Plasmodium cynomolgi infected Rhesus monkeys (Macaca mulatta) on 0.316 mg/kg/day after 7 days; cured 0 of 2; assay type: functional
Plasmodium berghei [10] = assay: Blood schizonticidal activity in trophozoite-induced Plasmodium berghei infected mice (Mus musculus) at 40 mg/kg; numbers cured; assay type: functional
Summary of the method: (§4)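 Run at the Rane Laboratory with blood-induced P. berghei infections in mice, five animals per group. A cure is a mouse surviving to 60 days postinfection. Deaths before day 6 are recorded separately as toxic deaths. Activity is scored from the increase in mean survival time over untreated controls, and counts as active when treated MST is more than twice control MST.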

Plasmodium cynomolgi [11] = assay: Cures in Plasmodium cynomolgi infected Rhesus monkeys (Macaca mulatta) on 1 mg/kg/day after 7 days; cured 3 of 4; assay type: functional
Mus musculus [12] = assay: Suppressive blood schizonticidal antimalarial activity evaluated in the trophozoite-induced Plasmodium berghei infection in mice (Mus musculus) at a dose 10 mg/kg; assay type: functional; summary of the method: as §3
Mus musculus [13] = assay: Suppressive blood schizonticidal antimalarial activity evaluated in the trophozoite-induced Plasmodium berghei infection in mice (Mus musculus) at a dose 160 mg/kg; assay type: functional; summary of the method: as §3
Mus musculus [14] = assay: Suppressive blood schizonticidal antimalarial activity evaluated in the trophozoite-induced Plasmodium berghei infection in mice (Mus musculus) at a dose 80 mg/kg given as no. of cures; assay type: functional; summary of the method: as §4
Plasmodium cynomolgi [15] = assay: Cures in Plasmodium cynomolgi infected Rhesus monkeys (Macaca mulatta) on 0.316 mg/kg/day after 7 days; cured 1 of 1; assay type: functional
Mus musculus [16] = assay: Suppressive blood schizonticidal antimalarial activity evaluated in the trophozoite-induced Plasmodium berghei infection in mice (Mus musculus) at a dose 5 mg/kg; assay type: functional; set-up: unit not given beside the values; summary of the method: as §3
Mus musculus [17] = assay: Suppressive blood schizonticidal antimalarial activity evaluated in the trophozoite-induced Plasmodium berghei infection in mice (Mus musculus) at a dose 2.5 mg/kg; assay type: functional; summary of the method: as §3
Plasmodium cynomolgi [18] = assay: Cures in Plasmodium cynomolgi infected Rhesus monkeys (Macaca mulatta) on 1 mg/kg/day after 7 days; cured 1 of 1; assay type: functional
Mus musculus [19] = assay: as §2; assay type: functional; summary of the method: as §4
Mus musculus [20] = assay: Suppressive blood schizonticidal antimalarial activity evaluated in the trophozoite-induced Plasmodium berghei infection in mice (Mus musculus) at a dose 80 mg/kg; assay type: functional; set-up: unit not given beside the values; summary of the method: as §3
Plasmodium cynomolgi [21] = assay: Cures in Plasmodium cynomolgi infected Rhesus monkeys (Macaca mulatta) on 0.1 mg/kg/day after 7 days; cured 0 of 1; assay type: functional
Mus musculus [22] = assay: Suppressive blood schizonticidal antimalarial activity evaluated in the trophozoite-induced Plasmodium berghei infection in mice (Mus musculus) at a dose 5 mg/kg given as no. of cures; assay type: functional; summary of the method: as §4
Plasmodium cynomolgi [23] = assay: Cures in Plasmodium cynomolgi infected Rhesus monkeys (Macaca mulatta) on 0.316 mg/kg/day after 7 days; cured 3 of 3; assay type: functional
Mus musculus [24] = assay: Suppressive blood schizonticidal antimalarial activity evaluated in the trophozoite-induced Plasmodium berghei infection in mice (Mus musculus) at a dose 2.5 mg/kg given as number of cures; assay type: functional; summary of the method: as §4
Mus musculus [25] = assay: Suppressive blood schizonticidal antimalarial activity evaluated in the trophozoite-induced Plasmodium berghei infection in mice (Mus musculus) at a dose 10 mg/kg given as no. of cures; assay type: functional; summary of the method: as §4
Mus musculus [26] = assay: Suppressive blood schizonticidal antimalarial activity evaluated in the trophozoite-induced Plasmodium berghei infection in mice (Mus musculus) at a dose 20 mg/kg given as no. of cures; assay type: functional; summary of the method: as §4
Plasmodium cynomolgi [27] = assay: Cures in Plasmodium cynomolgi infected Rhesus monkeys (Macaca mulatta) on 3.16 mg/kg/day after 7 days; cured 0 of 1; assay type: functional
Plasmodium cynomolgi [28] = assay: Radical curative antimalarial activity against Plasmodium cynomolgi in Rhesus monkeys (Macaca mulatta) at 0.1 mg/kg/day over 7 days; cured 5 of 5; assay type: functional
Plasmodium cynomolgi [29] = assay: Cures in Plasmodium cynomolgi infected Rhesus monkeys (Macaca mulatta) on 1 mg/kg/day after 7 days; cured 2 of 2; assay type: functional
Plasmodium cynomolgi [30] = assay: Cures in Plasmodium cynomolgi infected Rhesus monkeys (Macaca mulatta) on 0.316 mg/kg/day after 7 days; cured 2 of 4; assay type: functional
Plasmodium cynomolgi [31] = assay: Cures in Plasmodium cynomolgi infected Rhesus monkeys (Macaca mulatta) on 10.0 mg/kg/day after 7 days; assay type: functional, organism-based
Plasmodium cynomolgi [32] = assay: Radical curative antimalarial activity against Plasmodium cynomolgi in Rhesus monkeys (Macaca mulatta) at 1 mg/kg/day over 7 days; cured 4 of 4; assay type: functional
Plasmodium cynomolgi [33] = assay: Cures in Plasmodium cynomolgi infected Rhesus monkeys (Macaca mulatta) on 0.316 mg/kg/day after 7 days; cures 2 of 2; assay type: functional
Mus musculus [34] = assay: Suppressive blood schizonticidal antimalarial activity evaluated in the trophozoite-induced Plasmodium berghei infection in mice (Mus musculus) at a dose 20 mg/kg given as number of toxic deaths; assay type: ADME, organism-based; set-up: dose 20 mg/kg; conditions: in vivo; summary of the method: as §1
Mus musculus [35] = assay: Suppressive blood schizonticidal antimalarial activity evaluated in the trophozoite-induced Plasmodium berghei infection in mice (Mus musculus) at a dose 40 mg/kg given as number of toxic deaths; assay type: ADME, organism-based; set-up: dose 40 mg/kg; conditions: in vivo; summary of the method: as §1
Plasmodium cynomolgi [36] = assay: Radical curative antimalarial activity against Plasmodium cynomolgi in Rhesus monkeys (Macaca mulatta) at 0.316 mg/kg/day over 7 days; cured 3 of 5; assay type: functional
Plasmodium cynomolgi [37] = assay: Cures in Plasmodium cynomolgi infected Rhesus monkeys (Macaca mulatta) on 0.1 mg/kg/day after 7 days; cured 1 of 3; assay type: functional

COc1cc(NC(C)CCCN)c2ncc(C)cc2c1 (centres undefined)
Toxic deaths (Mus musculus [1]): 5 | Delta MST (Mus musculus [2]): 7.5 | Delta MST (Plasmodium berghei [3]): 5.7 | Cures/no. of animals (Plasmodium cynomolgi [4]): 0 | Cures/no. of animals (Plasmodium cynomolgi [5]): 2 | Toxic deaths (Mus musculus [6]): 1 | Toxic deaths (Mus musculus [7]): 2 | Toxic deaths (Plasmodium berghei [8]): 5 | Cures/no. of animals (Plasmodium cynomolgi [9]): 0

CCCCCCOc1c(OC)cc(NC(C)CCCN)c2ncc(C)cc12 (centres undefined)
Toxic deaths (Mus musculus [1]): 3 | Delta MST (Plasmodium berghei [3]): 8.2 | Cures/no. of animals (Plasmodium cynomolgi [4]): 0 | Cures (Plasmodium berghei [10]): 2 | Cures/no. of animals (Plasmodium cynomolgi [11]): 3 | Delta MST (Mus musculus [12]): 0.2 | Toxic deaths (Plasmodium berghei [8]): 4 | Cures/no. of animals (Plasmodium cynomolgi [9]): 0 | Delta MST (Mus musculus [13]): 7.6 | Cures (Mus musculus [14]): 1

C=CCCOc1c(OC)cc(NC(C)CCCN)c2nccc(C)c12 (centres undefined)
Toxic deaths (Mus musculus [1]): 5 | Delta MST (Plasmodium berghei [3]): 8.8 | Cures/no. of animals (Plasmodium cynomolgi [15]): 1 | Delta MST (Mus musculus [16]): 8.1 | Delta MST (Mus musculus [17]): 7.5 | Toxic deaths (Mus musculus [7]): 5 | Delta MST (Mus musculus [12]): 7.5 | Toxic deaths (Plasmodium berghei [8]): 5 | Cures/no. of animals (Plasmodium cynomolgi [18]): 1 | Cures (Mus musculus [19]): 1 | Delta MST (Mus musculus [20]): 0 | Cures/no. of animals (Plasmodium cynomolgi [21]): 0

CCCCCCOc1c(OC)cc(NC(C)CCCN)c2nccc(C)c12 (centres undefined) [WR-242511]
Toxic deaths (Mus musculus [1]): 5 | Cures (Mus musculus [22]): 1 | Cures/no. of animals (Plasmodium cynomolgi [23]): 3 | Cures (Plasmodium berghei [10]): 5 | Cures (Mus musculus [24]): 1 | Toxic deaths (Mus musculus [7]): 3 | Cures (Mus musculus [25]): 1 | Toxic deaths (Plasmodium berghei [8]): 5 | Cures/no. of animals (Plasmodium cynomolgi [18]): 1 | Cures (Mus musculus [26]): 5 | Cures/no. of animals (Plasmodium cynomolgi [27]): 0 | Cures/no. of animals (Plasmodium cynomolgi [28]): 5 | Cures (Mus musculus [14]): 4

CCCCOc1c(OC)cc(NC(C)CCCN)c2ncccc12 (centres undefined)
Cures/no. of animals (Plasmodium cynomolgi [29]): 2 | Delta MST (Mus musculus [2]): 6.7 | Delta MST (Plasmodium berghei [3]): 6.5 | Toxic deaths (Mus musculus [6]): 2 | Toxic deaths (Mus musculus [7]): 3 | Cures/no. of animals (Plasmodium cynomolgi [30]): 2 | Cures/no. of animals (Plasmodium cynomolgi [31]): Toxic | Delta MST (Mus musculus [12]): 4.1 | Toxic deaths (Plasmodium berghei [8]): 5

CCCCCCCOc1c(OC)cc(NC(C)CCCN)c2nccc(C)c12 (centres undefined)
Toxic deaths (Mus musculus [1]): 5 | Cures (Mus musculus [22]): 3 | Cures/no. of animals (Plasmodium cynomolgi [4]): 0 | Cures (Plasmodium berghei [10]): 4 | Delta MST (Mus musculus [17]): 7.9 | Toxic deaths (Mus musculus [7]): 1 | Cures/no. of animals (Plasmodium cynomolgi [31]): Toxic | Cures (Mus musculus [25]): 3 | Toxic deaths (Plasmodium berghei [8]): 5 | Cures (Mus musculus [26]): 5 | Cures/no. of animals (Plasmodium cynomolgi [32]): 4 | Cures/no. of animals (Plasmodium cynomolgi [33]): 2 | Cures (Mus musculus [14]): 2

COc1cc(NC(C)CCCN)c2nccc(C)c2c1OCCCCCCOCc1ccccc1 (centres undefined)
Toxic deaths (Mus musculus [34]): 2 | Cures/no. of animals (Plasmodium cynomolgi [29]): 2 | Cures (Mus musculus [22]): 2 | Cures (Mus musculus [24]): 1 | Cures (Mus musculus [25]): 4 | Toxic deaths (Mus musculus [35]): 5 | Cures/no. of animals (Plasmodium cynomolgi [36]): 3 | Cures/no. of animals (Plasmodium cynomolgi [37]): 1
